Calb biofilm kill = kills Candida albicans biofilms; AID 834; 85,000 tested, 0.14% active; inhibition, % at 6 µM; C. albicans biofilm + clotrimazole, Alamar Blue;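 active = inhibition above 20%; inactive = inhibition below 20%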;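 note: preformed 24 hr biofilms exposed to compound for 48 hr; 0% = biofilm without compound and 100% = blank killed by clotrimazole plus chlorhexidine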
AP complement = alternative pathway complement inhibition, orthogonal assay. 62,000 tested, 0.08% active. inhibition, % at 5 µM. AID 1235. Human serum alternative complement pathway, LPS-coated ELISA, C3 deposition; tested in compound mixtures;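 active = inhibition above 30% in each of the two pooled mixtures holding the compound, so the lower value exceeds 30%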;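 note: 0% = serum in Mg-EGTA without compound and 100% = EDTA serum blank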
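Assay system: human serum alternative complement pathway, C3 deposition on LPS-coated wells; Dosing: 5 µM per compound in ten-compound mixtures; Detection: Anti-C3 ELISA, OD 450 nm; Buffer or medium: Mg2+-EGTA GVB++ buffer containing human serum at 1:15 dilution; Timing: 1 h at 37 °C; Replication: two different pools per compound.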
DAT uptake mod = human DAT dopamine uptake with cocaine, either direction; LLC-PK1 hDAT cells, [14C]-dopamine uptake with cocaine IC80; actives deviate in either direction; B-score at 10 µM; 110,000 tested, 1.3% active;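 active = Z score or B-score, a plate-position-corrected score, falls beyond the plate's 99.7% confidence bounds, in either direction; inactive = both scores lie inside the 99.7% bounds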;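 note: scored against the spread of the other compound wells on the same plate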
D1 allo mod = allosteric modulators of human D1 dopamine receptor | P21728 | B-score at 10 µM | 58,000 tested, 5.9% active | HEK293 D1, CRE-luciferase, dopamine EC30 potentiation; actives deviate in either direction;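 active = luminescence count or its row- and column-corrected plate score outside the 99.7% band of the plate's sample wells, on either side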
Target sequence (P21728 whole entry, looked up): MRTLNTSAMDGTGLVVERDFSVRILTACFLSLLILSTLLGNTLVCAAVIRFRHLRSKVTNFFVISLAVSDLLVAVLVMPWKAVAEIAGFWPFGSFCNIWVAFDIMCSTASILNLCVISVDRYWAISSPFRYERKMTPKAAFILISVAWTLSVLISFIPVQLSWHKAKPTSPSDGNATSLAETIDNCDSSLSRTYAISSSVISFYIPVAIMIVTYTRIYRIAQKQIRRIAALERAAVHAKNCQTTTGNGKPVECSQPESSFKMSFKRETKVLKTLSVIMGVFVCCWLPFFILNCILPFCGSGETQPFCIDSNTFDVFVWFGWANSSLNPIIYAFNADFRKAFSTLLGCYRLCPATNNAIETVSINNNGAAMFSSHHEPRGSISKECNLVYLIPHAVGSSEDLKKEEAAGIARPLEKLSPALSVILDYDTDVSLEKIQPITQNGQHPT
MMP13 inh = blocks human MMP13 activity; P45452; MMP-13 fTHP FRET cleavage, Mca fluorescence; inhibition, % at 4 µM; 65,000 tested, 0.07% active;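 active = inhibition above the mean of compound-free control plate wells plus 3 SD, cut at about 14% in these data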;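 note: 0% = DMSO wells and 100% = wells with reference MMP-13 inhibitor after basal subtraction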
* = called active by the depositor; . = no result given. The sample as a whole holds a higher share of hits than the screen did.

SMILES	Calb biofilm kill	AP complement	DAT uptake mod	D1 allo mod	MMP13 inh
O=C(c1ccc(Br)s1)N1CCN(Cc2ccc3c(c2)OCO3)CC1	5	12	2.1*	-1.4	2
CCOC(=O)c1c(N2C(=O)C=CC2=O)sc(C)c1C	.	.	0.63	.	.
COC(=O)c1ccc(COC(=O)c2ccc(N(C)C)cc2)cc1	3	9	-0.017	-0.62	-1
CCOC(=O)c1oc2ccccc2c1N	9	.	-0.0042	.	.
O=C(CSc1nnc(CN2CCCCCC2=O)n1-c1ccccn1)NCC(F)(F)F	6	-2	-0.041	-3.3*	-1
O=C(c1ccco1)N1CCN(C(=O)c2cc(-c3ccncc3)nc3ccc(Br)cc23)CC1	6	4	-2.7*	-2.7	-2
COc1ccc(-c2[nH]ncc2/C=C(/C#N)C(=O)NC2CCCCCC2)cc1	.	.	2.8*	.	.
CC(C)N1CCc2c(sc(NC(=O)c3ccc(S(=O)(=O)N4CCOCC4)cc3)c2C(N)=O)C1	3	18	-0.22	.	14*
O=C(c1ccccc1CCc1ccccc1)N1CCOCC1	4	3	-6.8*	-0.79	1
O=C(NCc1ccc2c(c1)OCO2)c1ccc(-c2ccc(Cl)cc2)o1	4	12	2.4*	0.59	0
COc1cc(-c2nc3n(n2)C(c2cccc(OC)c2OC)C2=C(CCCC2=O)N3)cc(OC)c1OC (stereo unspecified)	1	5	2.7*	-0.046	1
COc1cc2[nH]c(=O)n(CCC(=O)N3CCN(c4cccc(C)c4C)CC3)c(=O)c2cc1OC	3	11	1.3	-0.66	7
Cc1cc(C(=O)COC(=O)C2=NNC(=O)CC2)c(C)n1-c1cccc(C(F)(F)F)c1	0	.	-0.34	.	.
O=C(Nc1ccccc1)c1ccccc1NC(=O)C1CCCCC1	.	.	-0.25	.	.
CC#CCN1c2ccccc2[C@]23C[C@@H](C(=O)OC)N(C(=O)c4ccco4)C2=NC(C(=O)OC)=C(C(=O)OC)[C@H]13	.	.	-0.046	.	.
Nc1c(S(=O)(=O)c2cccs2)c2nc3ccccc3nc2n1Cc1cccs1	3	15	-0.82	0.58	-180
Cn1cc(S(=O)(=O)N2CCN(C(=O)c3ccco3)CC2)c(=O)n(C)c1=O	20*	-2	0.4	-0.44	-1
Cc1c(Br)c([N+](=O)[O-])nn1C(C)C(=O)N1CCCc2ccccc21 (stereo unspecified)	.	.	-8.2*	.	.
C=C1CCC(C)C(C)(CCC2=CCOC2=O)C/C=C\C=C/1C(=O)O (stereo unspecified)	.	.	0.95	.	.
C[C@]12C(=O)N(c3ccc(Cl)cc3)C(=O)N1[C@@H]1c3ccccc3OC[C@@H]1[C@H]2c1ccccc1	.	.	0.55	.	.
O=c1cc(O)nc(SCc2ccccc2)n1-c1ccc(F)cc1	.	.	-1.3	.	.
CCC(C(=O)NC1CCCCC1)n1c(SCc2cccc(F)c2)nc2ccncc21 (stereo unspecified)	.	.	2.8*	.	.
OC(CN1CCN(c2ccccc2)CC1)c1ccc2c(c1)CCN2 (stereo unspecified)	-1	8	0.026	-3*	10
O=C(CSc1nnc(Cc2cccs2)n1C1CCCCC1)N1CCCc2ccccc21	8	18	2.2*	-0.09	-2
O=C(O)CCNC(=O)c1ccc(N=Nc2ccc(O)c(C(=O)O)c2)cc1	.	.	-0.9	.	.
SMILES	Calb biofilm kill	AP complement	DAT uptake mod	D1 allo mod	MMP13 inh
O=C(CCNS(=O)(=O)c1ccc(Br)s1)N1CCN(c2ccccc2)CC1	.	6	-0.48	0.94	-2
CCCn1c(NCc2ccco2)nc2ccccc21	8	15	-0.017	-1.6	1
CC(=O)Nc1ccc(S(=O)(=O)NNC(=O)c2cc3c4ccccc4n(C)c3s2)cc1	.	.	-0.011	.	.
O=C(CCS(=O)(=O)c1cccc2nsnc12)NCc1ccccc1	13	-5	-8.2*	0.52	-1
CC(=O)c1cccc(NC(=O)CCS(=O)(=O)c2cccc3nsnc23)c1	-7	.	2.5*	.	.
CCOC(=O)/C(C#N)=C1/C=CN(C)C(C)=N1	2	33*	-0.36	-0.63	5
COc1ccc(NC(=O)CCNS(=O)(=O)c2ccc3c(c2)c(=O)n(C)c(=O)n3C)c(OC)c1	1	.	.	.	.
CCN1CCN(c2nc(-c3ccncc3)nc3ccccc23)CC1	5	.	.	.	.
C=CCn1c(CSCc2ccc(C)cc2)nnc1SCC(=O)NCc1ccccc1	.	.	2.1*	.	.
COc1cccc(N2CC(C(=O)Nc3ccc(C(=O)OC(C)C)cc3)CC2=O)c1 (stereo unspecified)	2	-1	3.2*	0.57	0
C=CCNC(=O)c1onc(CSc2ccc(F)c(F)c2)c1C(=O)NCC=C	.	.	0.19	.	.
CCS(=O)(=O)N1CCC(C(=O)c2ccc(Cl)cc2)CC1	7	.	0.58	.	.
O=C(O)CN(CC(=O)O)CC(=O)O	6	.	.	.	.
CC1CCN(C(=O)c2ccc(CSc3nc4ccncc4n3Cc3ccc(F)cc3)cc2)CC1	.	.	3.5*	.	.
NC(=O)c1oc2ccccc2c1NC(=O)c1nc2ccccc2s1	6	6	-0.24	0.24	5
CCSc1ccccc1C(=O)NCc1ccc(S(N)(=O)=O)cc1	-2	-1	-0.19	-3*	-4
Cc1ccc(C)c(S(=O)(=O)NCc2ccc(C(=O)N3CCN(C)CC3)cc2)c1	3	3	-1.2	-0.58	8
O=c1ccc(-c2ccccc2)n[nH]1	-4	.	-0.0099	.	.
COc1nc(Nc2nc3ccccc3c(=O)[nH]2)nc2ccc(C)cc12	1	0	.	-2.7*	0
Cc1ccc(S(=O)(=O)N2CCC(=O)N(CCOC(=O)Nc3ccc(C)c(C)c3)CC2)cc1	.	.	2.4	.	.
Nc1nc(SCC(=O)Nc2ccccc2Sc2ccccc2)n[nH]1	.	.	-0.34	.	.
C1CCN(c2c3c(nc4nnnn24)CCCC3)CC1	1	.	-0.54	.	.
COC(=O)/C(=C(/F)Sc1cc(C)c(O)c(C)c1)C(F)(F)F	2	.	-0.075	.	.
CO/N=C/C(C#N)c1ncc(C(F)(F)F)cc1Cl (stereo unspecified)	.	.	-2.5*	.	.
Cn1c2ccccc2c(=O)c2c(=O)n(C3CCCCC3)c(-c3cccs3)nc21	5	.	-0.76	.	.
SMILES	Calb biofilm kill	AP complement	DAT uptake mod	D1 allo mod	MMP13 inh
CCCCCCCCCCn1c2c(c(=N)c3c1CCC3)CCC2	1	.	-0.7	.	.
COC(=O)c1c(S(=O)(=O)NCc2ccccc2)sc(C(=O)O)c1C	1	.	-0.55	.	.
C=CCNC(=O)C1CC2Cn3c(nc4cc5ccccc5cc43)C2N1C (stereo unspecified)	.	.	0.41	.	.
CN1CCN(c2ccc(NC(=O)c3cccc(OCc4ccccc4)c3)cc2)CC1	-6	-7	.	-5.9*	1
CCCCOC(=O)Nc1cc(C(=O)OC)ccc1C(=O)OC	3	13	1.7	-7*	-18
CCO[C@@H]1OC(C(=O)N2CCN(Cc3ccc4c(c3)OCO4)CC2)=C[C@H](c2cn(C(C)=O)c3ccccc23)[C@H]1CCCO	.	.	2.1*	.	.
O=C(c1cc(-c2ccccc2)nc2ccccc12)N1N=C(C(F)F)CC1(O)C(F)F (stereo unspecified)	.	.	2.9*	.	.
CN1CCN(C(=O)c2ccc3c(c2)N(Cc2ccc(Cl)cc2)C(=O)c2ccccc2S3=O)CC1 (stereo unspecified)	4	-8	-0.34	.	-8

Bioassay records as filed in PubChem.
